From ChEMBL document CHEMBL1833894, “The effect of a bromide leaving group on the properties of nitro analogs of the duocarmycins as hypoxia-activated prodrugs and phosphate pre-prodrugs for antitumor therapy” (Bioorg Med Chem, 2011)

Tests used:
SiHa [1] = test: Cytotoxicity against human SiHa cells assessed as reduction in cell density compound treated for 4 hrs under hypoxic condition measured after 5 days by sulforhodamine B assay; format: functional, cell-based
Method in brief: (§1)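 Log-phase monolayers exposed to drug for 4 h under aerobic (20% O₂) or anoxic (<20 ppm O₂) conditions, then stained with sulforhodamine B 5 days later. IC50 interpolated as the concentration cutting cell density to 50% of same-plate controls; mean of 3–6 experiments.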

HT-29 [2] = test: Ratio IC50 for human HT29 cells under oxic condition to IC50 for human HT29 cells under hypoxic condition; format: functional
Method in brief: (§2)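 Oxic IC50 divided by hypoxic IC50 (4 h exposure at 20% O₂ vs <20 ppm O₂, sulforhodamine B read-out 5 days later), taken as means of intraexperiment ratios over 2–6 experiments.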

HT-29 [3] = test: Cytotoxicity against human HT29 cells assessed as reduction in cell density compound treated for 4 hrs under hypoxic condition measured after 5 days by sulforhodamine B assay; format: functional, cell-based; method in brief: as §1
SiHa [4] = test: Cytotoxicity against human SiHa cells assessed as reduction in cell density compound treated for 4 hrs under oxic condition measured after 5 days by sulforhodamine B assay; format: functional, cell-based; method in brief: as §1
HT-29 [5] = test: Cytotoxicity against human HT29 cells assessed as reduction in cell density compound treated for 4 hrs under oxic condition measured after 5 days by sulforhodamine B assay; format: functional, cell-based; method in brief: as §1
SiHa [6] = test: Ratio IC50 for human SiHa cells under oxic condition to IC50 for human SiHa cells under hypoxic condition; format: functional; method in brief: as §2
SiHa [7] = test: Antitumor activity against human SiHa cells xenografted in CD1-Foxn1nu/nu nude mouse assessed as hypoxic log10 cell kill at 42 umol/kg, iv administered 5 mins after irradiated with gamma-15 Gy measured after 18 hrs; format: functional
Method in brief: (§3)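 Male nude mice bearing subcutaneous SiHa tumours, from 10⁷ cultured cells, randomised at a mean diameter of 8–10 mm. Phosphate given iv in phosphate-buffered saline with 4 equiv sodium bicarbonate, 5 min after whole-body cobalt-60 15 Gy. Tumours excised 18 h later for clonogenic assay (log10 clonogens/g), 5 mice per group. Hypoxic log cell kill = radiation + drug versus radiation alone; ANOVA with Holm-Sidak.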

SiHa [8] = test: Antitumor activity against human SiHa cells xenografted in CD1-Foxn1nu/nu nude mouse assessed as log10 clonogens/g tumor at 42 umol/kg, iv administered 5 mins after irradiated with gamma-15 Gy measured after 18 hrs (reference value: 5.34 +/- 0.04 to 5.73 +/- 0.15 no unit); format: functional
SiHa [9] = test: Antitumor activity against human SiHa cells xenografted in CD1-Foxn1nu/nu nude mouse assessed as log10 clonogens/g tumor at 42 umol/kg, iv measured after 18 hrs (reference value: 7.15 +/- 0.01 to 7.62 +/- 0.2 no unit); format: functional
SiHa [10] = test: Antitumor activity against human SiHa cells xenografted in CD1-Foxn1nu/nu nude mouse assessed as log10 clonogens/g tumor at 30 umol/kg, iv measured after 18 hrs (reference value: 7.15 +/- 0.01 to 7.62 +/- 0.2 no unit); format: functional
SiHa [11] = test: Antitumor activity against human SiHa cells xenografted in CD1-Foxn1nu/nu nude mouse assessed as hypoxic log10 cell kill at 30 umol/kg, iv administered 5 mins after irradiated with gamma-15 Gy measured after 18 hrs; format: functional; method in brief: as §3
SiHa [12] = test: Antitumor activity against human SiHa cells xenografted in CD1-Foxn1nu/nu nude mouse assessed as log10 clonogens/g tumor at 30 umol/kg, iv administered 5 mins after irradiated with gamma-15 Gy measured after 18 hrs (reference value: 5.34 +/- 0.04 to 5.73 +/- 0.15 no unit); format: functional
[13] = Aqueous solubility of the compound; format: physicochemical
SK-OV-3 = test: Cytotoxicity against human SKOV3 cells under oxic condition relative to hypoxic condition; format: functional
HT-29 [14] = test: Cytotoxicity against human HT29 cells under oxic condition relative to hypoxic condition; format: functional
Method in brief: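 Log-phase HT29 monolayers exposed to drug for 4 h under aerobic (20% O₂) or anoxic (<20 ppm O₂) conditions, then sulforhodamine B staining 5 days later. IC50 interpolated as the concentration cutting cell density to 50% of same-plate controls. Ratio = IC50(oxic)/IC50(hypoxic), taken as the mean of intraexperiment ratios over 2–6 experiments.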

Row | SMILES | IC50 (SiHa [1]) [µM] | Ratio IC50 (HT-29 [2]) | IC50 (HT-29 [3]) [µM] | IC50 (SiHa [4]) [µM] | IC50 (HT-29 [5]) [µM] | Ratio IC50 (SiHa [6]) | LCK (SiHa [7]) | Activity (SiHa [8]) | Activity (SiHa [9]) | also measured
1 | COc1cc2cc(C(=O)N3CC(CBr)c4c3cc([N+](=O)[O-])c3cc(S(=O)(=O)NCCO)ccc43)[nH]c2c(OC)c1OC (configuration not stated) | 0.27 | 10 | 1.35 | 2.61 | 12.3 | 10 |  |  |  | 
2 | COc1ccc(/C=C/C(=O)N2CC(CBr)c3c2cc([N+](=O)[O-])c2cc(S(=O)(=O)NCCO)ccc32)cc1 (configuration not stated) | 0.12 | >25 | < 0.1 | 1.44 | 2.45 | 17 |  |  |  | 
3 | O=C(c1cc2cc(OCCN3CCOCC3)ccc2[nH]1)N1CC(CBr)c2c1cc([N+](=O)[O-])c1cc(S(=O)(=O)NCCO)ccc21 (configuration not stated) | 0.28 | 52 | 0.44 | 11.7 | 22.4 | 43 |  |  |  | 
4 | O=C(/C=C/c1ccc(OCCN2CCOCC2)cc1)N1CC(CBr)c2c1cc([N+](=O)[O-])c1cc(S(=O)(=O)NCCO)ccc21 (configuration not stated) | 0.09 | 286 | 0.08 | 2.72 | 11.2 | 41 |  |  |  | 
5 | COc1cc2cc(C(=O)N3CC(CCl)c4c3cc([N+](=O)[O-])c3cc(S(=O)(=O)NCCO)ccc43)[nH]c2c(OC)c1OC (configuration not stated) | 3.5 | 2.1 | 11 | 13 | 28 | 16 |  |  |  | 
6 | CN(C)CCOc1ccc2[nH]c(C(=O)N3CC(CCl)c4c3cc([N+](=O)[O-])c3cc(S(=O)(=O)NCCO)ccc43)cc2c1 (configuration not stated) | 0.07 | 160 | 0.09 | 2 | 9.3 | 46 |  |  |  | 
7 | COc1cc2cc(C(=O)N3CC(CBr)c4c3cc([N+](=O)[O-])c3cc(S(=O)(=O)NCCOP(=O)(O)O)ccc43)[nH]c2c(OC)c1OC (configuration not stated) |  |  |  |  |  |  | 1.84 | 3.62 | 6.51 | 
8 | COc1ccc(/C=C/C(=O)N2CC(CBr)c3c2cc([N+](=O)[O-])c2cc(S(=O)(=O)NCCOP(=O)(O)O)ccc32)cc1 (configuration not stated) |  |  |  |  |  |  | 0.87 | 4.5 | 7.07 | 
9 | O=C(c1cc2cc(OCCN3CCOCC3)ccc2[nH]1)N1CC(CBr)c2c1cc([N+](=O)[O-])c1cc(S(=O)(=O)NCCOP(=O)(O)O)ccc21 (configuration not stated) |  |  |  |  |  |  | 2.8 | 2.6 | 6.05 | 
10 | O=C(/C=C/c1ccc(OCCN2CCOCC2)cc1)N1CC(CBr)c2c1cc([N+](=O)[O-])c1cc(S(=O)(=O)NCCOP(=O)(O)O)ccc21 (configuration not stated) |  |  |  |  |  |  |  |  |  | Activity (SiHa [10]): 7.01; LCK (SiHa [11]): 1.56; Activity (SiHa [12]): 3.78
11 | COc1cc2cc(C(=O)N3CC(CCl)c4c3cc([N+](=O)[O-])c3cc(S(=O)(=O)NCCOP(=O)(O)O)ccc43)[nH]c2c(OC)c1OC (configuration not stated) |  |  |  |  |  |  | 0.55 | 4.96 | 7.29 | 
12 | CN(C)CCOc1ccc2[nH]c(C(=O)N3CC(CCl)c4c3cc([N+](=O)[O-])c3cc(S(=O)(=O)NCCOP(=O)(O)O)ccc43)cc2c1 (configuration not stated) |  |  |  |  |  |  | 1.83 | 3.9 | 6.89 | solubility [13]: > 2000 µM
13 | CN(C)CCOc1ccc2[nH]c(C(=O)N3CC(CCl)c4c3cc([N+](=O)[O-])c3cc(S(N)(=O)=O)ccc43)cc2c1 (configuration not stated) |  |  |  |  |  |  |  |  |  | Ratio (SK-OV-3): 275; Ratio (HT-29 [14]): 330
